# Assay results taken from ChEMBL document CHEMBL1148788 (J Med Chem, 2007).
# Where “and” joins values, the source holds several entries; their conditions need not be identical. Identical values can stand only once. Calls of active or inactive are those of the source. The rule behind the calls is not given here.
# Legend:
# [1] = Displacement of [3H]methyllycaconitine from chimeric alpha-7nAChR D197A mutant/5HT3A receptor in tsA201 cells; type: cell-based, Homo sapiens
# Procedure, shortened: (§1)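 tsA-201 cells transiently transfected with 4 µg WT or mutant α7/5-HT3A chimera and assayed 2 days later. Membranes washed twice at 50000g in 50 mM Tris-HCl pH 7.2. Incubated with 0.5 nM [3H]MLA and compound for 2.5 h at room temperature with shaking; nonspecific binding with 5 mM (S)-nicotine. PEI-soaked GF/C filtration, scintillation counting. Ki derived; duplicate, 3–7 experiments.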
# [2] = molecular target: T1, Neuronal acetylcholine receptor; alpha3/beta4 (Rattus norvegicus, UniProt P04757+P12392); test: Antagonist activity at rat alpha3beta4 nAChR expressed in HEK293 cells by FMP assay; type: functional, cell-based, Homo sapiens; details: read-out: IC50
# T1 sequence (P04757 whole entry): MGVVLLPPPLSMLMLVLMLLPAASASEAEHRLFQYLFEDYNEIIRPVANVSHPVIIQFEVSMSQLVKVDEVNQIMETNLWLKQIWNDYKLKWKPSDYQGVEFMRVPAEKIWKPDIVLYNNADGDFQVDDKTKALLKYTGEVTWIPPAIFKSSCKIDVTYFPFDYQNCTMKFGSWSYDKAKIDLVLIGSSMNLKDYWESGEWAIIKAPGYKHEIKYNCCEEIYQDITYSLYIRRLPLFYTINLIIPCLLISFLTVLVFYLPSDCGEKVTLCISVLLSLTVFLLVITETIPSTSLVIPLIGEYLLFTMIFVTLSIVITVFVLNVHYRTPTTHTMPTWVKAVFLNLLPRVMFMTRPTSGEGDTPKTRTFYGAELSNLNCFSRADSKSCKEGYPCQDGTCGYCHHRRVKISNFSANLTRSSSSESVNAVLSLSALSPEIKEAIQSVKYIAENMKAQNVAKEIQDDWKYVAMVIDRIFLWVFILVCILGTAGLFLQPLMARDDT
# T1 sequence (P12392 whole entry): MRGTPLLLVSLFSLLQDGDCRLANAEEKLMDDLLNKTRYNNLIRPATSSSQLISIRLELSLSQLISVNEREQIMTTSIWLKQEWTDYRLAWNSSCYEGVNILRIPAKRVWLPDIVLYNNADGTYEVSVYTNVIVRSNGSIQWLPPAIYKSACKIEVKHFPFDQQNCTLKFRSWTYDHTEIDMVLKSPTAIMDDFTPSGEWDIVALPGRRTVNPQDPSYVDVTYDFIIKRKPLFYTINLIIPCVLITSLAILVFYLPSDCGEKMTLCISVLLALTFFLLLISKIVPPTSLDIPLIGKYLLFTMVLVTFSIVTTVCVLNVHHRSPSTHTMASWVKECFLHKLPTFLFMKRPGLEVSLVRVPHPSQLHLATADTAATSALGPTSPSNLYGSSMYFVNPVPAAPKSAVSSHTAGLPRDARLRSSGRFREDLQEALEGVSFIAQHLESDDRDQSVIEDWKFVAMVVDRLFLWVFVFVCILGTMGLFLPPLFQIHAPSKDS
# [3] = molecular target: T1, Neuronal acetylcholine receptor; alpha3/beta4; test: Displacement of [3H]epibatidine from recombinant rat alpha-3-beta-4 nAChr in HEK293 cell line; type: cell-based
# tsA201 [4] = test: Displacement of [3H]methyllycaconitine from chimeric alpha-7nAChR Y93A mutant/5HT3A receptor in tsA201 cells; type: cell-based; details: Homo sapiens; procedure, shortened: as §1
# [5] = Antagonist activity at human alpha-7 nAChR Y188A mutant coexpressed with human Ric3 in tsA201 cells by FMP assay; type: functional, cell-based
# [6] = Displacement of [3H]methyllycaconitine from chimeric alpha-7nAChR S148A mutant /5HT3A receptor in tsA201 cells; type: cell-based, Homo sapiens; procedure, shortened: as §1
# [7] = molecular target: Neuronal acetylcholine receptor; alpha4/beta4 (Rattus norvegicus, UniProt P09483+P12392); test: Displacement of [3H]epibatidine from recombinant rat alpha-4-beta-4 nAChr in HEK293 cell line; type: cell-based
# Neuronal acetylcholine receptor; alpha4/beta4, sequence (P09483 whole entry): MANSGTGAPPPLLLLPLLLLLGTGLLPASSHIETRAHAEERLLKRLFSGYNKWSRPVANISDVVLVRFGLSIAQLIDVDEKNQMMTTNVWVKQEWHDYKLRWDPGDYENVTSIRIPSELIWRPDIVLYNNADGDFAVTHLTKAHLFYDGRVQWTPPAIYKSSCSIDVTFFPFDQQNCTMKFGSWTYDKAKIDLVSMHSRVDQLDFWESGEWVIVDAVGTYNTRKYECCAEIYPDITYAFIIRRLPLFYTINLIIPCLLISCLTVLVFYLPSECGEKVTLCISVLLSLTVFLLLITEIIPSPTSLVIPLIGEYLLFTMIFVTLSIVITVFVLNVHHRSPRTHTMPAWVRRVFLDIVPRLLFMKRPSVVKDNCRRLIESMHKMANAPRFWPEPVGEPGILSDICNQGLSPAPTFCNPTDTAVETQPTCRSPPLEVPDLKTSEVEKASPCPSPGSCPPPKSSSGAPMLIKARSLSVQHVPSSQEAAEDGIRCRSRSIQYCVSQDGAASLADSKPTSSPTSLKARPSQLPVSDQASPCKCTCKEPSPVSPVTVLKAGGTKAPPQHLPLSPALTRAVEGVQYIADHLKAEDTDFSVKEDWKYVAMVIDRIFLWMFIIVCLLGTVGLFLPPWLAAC
# Neuronal acetylcholine receptor; alpha4/beta4, sequence (P12392 whole entry): as the sequence (P12392 whole entry) above
# [8] = Displacement of [3H]methyllycaconitine from chimeric alpha7nAChR W55Y mutant/5HT3A receptor in tsA201 cells; type: cell-based, Homo sapiens; procedure, shortened: as §1
# [9] = Displacement of [3H]methyllycaconitine from chimeric alpha-7nAChR W55A mutant /5HT3A receptor in tsA201 cells; type: cell-based, Homo sapiens; procedure, shortened: as §1
# [10] = molecular target: T2, Neuronal acetylcholine receptor subunit alpha-7 (Homo sapiens, UniProt P36544); test: Displacement of [3H]methyllycaconitine from alpha7 nAChR in tsA201 cells co-expressed with Ric3; type: cell-based
# Target sequence in this assay (P36544 whole entry): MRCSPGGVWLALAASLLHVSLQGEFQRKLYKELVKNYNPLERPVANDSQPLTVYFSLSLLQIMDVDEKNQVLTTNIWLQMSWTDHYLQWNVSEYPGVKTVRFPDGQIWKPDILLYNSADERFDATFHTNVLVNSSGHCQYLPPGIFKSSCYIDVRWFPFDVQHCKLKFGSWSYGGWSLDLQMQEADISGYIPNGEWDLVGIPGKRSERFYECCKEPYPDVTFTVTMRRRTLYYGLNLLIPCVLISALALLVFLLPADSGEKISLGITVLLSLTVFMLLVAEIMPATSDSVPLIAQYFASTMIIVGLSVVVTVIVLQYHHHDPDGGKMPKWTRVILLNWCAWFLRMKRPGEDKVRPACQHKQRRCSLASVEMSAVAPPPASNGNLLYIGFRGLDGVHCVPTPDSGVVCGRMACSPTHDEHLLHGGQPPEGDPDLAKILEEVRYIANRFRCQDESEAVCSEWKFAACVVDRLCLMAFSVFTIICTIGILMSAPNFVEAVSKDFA
# [11] = Displacement of [3H]methyllycaconitine from chimeric alpha-7nAChR N107A mutant/5HT3A receptor in tsA201 cells; type: cell-based, Homo sapiens; procedure, shortened: as §1
# [12] = Displacement of [3H]methyllycaconitine from chimeric alpha-7nAChR Y195F mutant/5HT3A receptor in tsA201 cells; type: cell-based, Homo sapiens; procedure, shortened: as §1
# [13] = molecular target: T2, Neuronal acetylcholine receptor subunit alpha-7; test: Displacement of [3H]methyllycaconitine from human alpha-7 in tsA201 cells coexpressed with 5HT3A receptor; type: cell-based
# Target sequence in this assay (P36544 whole entry): as above
# [14] = molecular target: T3, 5-hydroxytryptamine receptor 3A (Homo sapiens, UniProt P46098); test: Antagonist activity at human 5HT3A receptor expressed in HEK293 cells by FMP assay; type: functional, cell-based; details: read-out: IC50
# T3 sequence (P46098 whole entry): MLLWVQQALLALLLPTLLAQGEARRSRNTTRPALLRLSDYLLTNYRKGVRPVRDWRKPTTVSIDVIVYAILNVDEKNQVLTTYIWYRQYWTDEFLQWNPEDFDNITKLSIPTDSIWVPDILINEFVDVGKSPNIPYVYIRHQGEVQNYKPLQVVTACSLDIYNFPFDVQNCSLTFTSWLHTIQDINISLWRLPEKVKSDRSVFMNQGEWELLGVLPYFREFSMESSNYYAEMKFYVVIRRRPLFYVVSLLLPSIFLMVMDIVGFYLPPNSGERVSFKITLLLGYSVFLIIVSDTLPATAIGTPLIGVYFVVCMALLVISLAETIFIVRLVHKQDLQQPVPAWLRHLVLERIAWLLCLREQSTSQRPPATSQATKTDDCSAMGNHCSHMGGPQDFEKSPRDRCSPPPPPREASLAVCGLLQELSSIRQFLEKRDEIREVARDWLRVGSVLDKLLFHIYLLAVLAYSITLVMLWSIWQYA
# tsA201 [15] = test: Displacement of [3H]methyllycaconitine from chimeric alpha-7nAChR W149Y mutant/5HT3A receptor W149Y mutant in tsA201 cells; type: cell-based; details: Homo sapiens; procedure, shortened: as §1
# [16] = molecular target: Neuronal acetylcholine receptor; alpha4/beta2 (Rattus norvegicus, UniProt P09483+P12390); test: Displacement of [3H]epibatidine from rat recombinant alpha-4-beta-2 nAChR in HEK293 cell line; type: cell-based
# Neuronal acetylcholine receptor; alpha4/beta2, sequence (P09483 whole entry): as the sequence (P09483 whole entry) above
# Neuronal acetylcholine receptor; alpha4/beta2, sequence (P12390 whole entry): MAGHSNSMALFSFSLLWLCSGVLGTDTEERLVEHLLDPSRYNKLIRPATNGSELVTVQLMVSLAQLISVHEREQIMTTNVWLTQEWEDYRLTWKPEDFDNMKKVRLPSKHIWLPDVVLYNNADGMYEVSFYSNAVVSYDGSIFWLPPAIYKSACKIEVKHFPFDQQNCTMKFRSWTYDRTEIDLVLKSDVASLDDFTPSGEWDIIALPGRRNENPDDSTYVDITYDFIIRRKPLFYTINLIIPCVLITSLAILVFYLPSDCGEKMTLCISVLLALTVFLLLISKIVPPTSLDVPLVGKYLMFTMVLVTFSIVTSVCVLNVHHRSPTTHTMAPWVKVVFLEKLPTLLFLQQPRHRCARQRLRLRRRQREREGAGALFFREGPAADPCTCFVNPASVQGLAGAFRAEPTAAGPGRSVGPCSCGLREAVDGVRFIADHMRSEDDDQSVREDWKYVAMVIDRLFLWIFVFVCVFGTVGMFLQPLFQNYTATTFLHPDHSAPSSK
# tsA201 [17] = test: Displacement of [3H]methyllycaconitine from chimeric alpha-7nAChR W149A mutant/5HT3A receptor in tsA201 cells; type: cell-based; details: Homo sapiens; procedure, shortened: as §1
# [18] = Displacement of [3H]methyllycaconitine from chimeric alpha-7nAChR K145R mutant /5HT3A receptor in tsA201 cells; type: cell-based, Homo sapiens; procedure, shortened: as §1
# cells = type: functional, cell-based; details: Homo sapiens, HEK293
# [19] = Displacement of [3H]methyllycaconitine from chimeric alpha7nAChR K145A mutant/5HT3A receptor in tsA201 cells; type: cell-based, Homo sapiens; procedure, shortened: as §1
# tsA201 [20] = test: Displacement of [3H]methyllycaconitine from chimeric alpha-7nAChR Y188A mutant/5-HT3A receptor in tsA201 cells; type: cell-based; details: Homo sapiens; procedure, shortened: as §1
# [21] = molecular target: T2, Neuronal acetylcholine receptor subunit alpha-7
# Target sequence in this assay (P36544 whole entry): as the sequence (P36544 whole entry) above
# [22] = molecular target: T2, Neuronal acetylcholine receptor subunit alpha-7; test: Antagonist activity at human alpha-7 nAChR in tsA201 cells coexpressed with Ric3 by FMP assay; type: functional, cell-based
# Target sequence in this assay (P36544 whole entry): as above
# [23] = Antagonist activity at human alpha-7 nAChR Y195A mutant coexpressed with human Ric3 in tsA201 cells by FMP assay; type: functional, cell-based
# [24] = Antagonist activity at human alpha7 nAChR W149Y mutant co-expressed with human Ric3 in tsA201 cells by FMP assay; type: functional, cell-based
# [25] = Antagonist activity at human alpha7nAChR Y93A mutant co-expressed with human Ric3 in tsA201 cells by FMP assay; type: functional, cell-based
# [26] = Displacement of [3H]methyllycaconitine from chimeric alpha7nAChR Y195A mutant/5HT3A receptor in tsA201 cells; type: cell-based, Homo sapiens; procedure, shortened: as §1
# [27] = Displacement of [3H]methyllycaconitine from chimeric alpha7nAChR R79A mutant/5HT3A receptor R79A mutant in tsA201 cells; type: cell-based, Homo sapiens; procedure, shortened: as §1
# [28] = molecular target: T4, Glycine receptor subunit alpha-1 (Homo sapiens, UniProt P23415); test: Antagonist activity at human glycine alpha-1 receptor in HEK293 cells by FMP assay; type: functional, cell-based
# T4 sequence (P23415 whole entry): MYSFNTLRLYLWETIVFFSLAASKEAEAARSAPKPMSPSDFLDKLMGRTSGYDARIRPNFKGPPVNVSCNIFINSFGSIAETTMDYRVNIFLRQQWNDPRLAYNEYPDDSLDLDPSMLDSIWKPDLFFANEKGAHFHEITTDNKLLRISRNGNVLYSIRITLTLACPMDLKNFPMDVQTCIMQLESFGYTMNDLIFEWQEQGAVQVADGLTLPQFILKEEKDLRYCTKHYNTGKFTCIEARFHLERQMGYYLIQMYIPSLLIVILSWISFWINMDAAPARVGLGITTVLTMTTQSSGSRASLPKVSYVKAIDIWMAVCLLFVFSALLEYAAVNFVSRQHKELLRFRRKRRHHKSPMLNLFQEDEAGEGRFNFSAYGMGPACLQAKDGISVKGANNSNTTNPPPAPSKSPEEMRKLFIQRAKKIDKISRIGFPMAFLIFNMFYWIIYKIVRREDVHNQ
# [29] = molecular target: T2, Neuronal acetylcholine receptor subunit alpha-7; test: Displacement of [3H]methyllycaconitine from chimeric alpha7nAChR/5HT3A in tsA201 cells; type: cell-based
# Target sequence in this assay (P36544 23-502 limits assumed): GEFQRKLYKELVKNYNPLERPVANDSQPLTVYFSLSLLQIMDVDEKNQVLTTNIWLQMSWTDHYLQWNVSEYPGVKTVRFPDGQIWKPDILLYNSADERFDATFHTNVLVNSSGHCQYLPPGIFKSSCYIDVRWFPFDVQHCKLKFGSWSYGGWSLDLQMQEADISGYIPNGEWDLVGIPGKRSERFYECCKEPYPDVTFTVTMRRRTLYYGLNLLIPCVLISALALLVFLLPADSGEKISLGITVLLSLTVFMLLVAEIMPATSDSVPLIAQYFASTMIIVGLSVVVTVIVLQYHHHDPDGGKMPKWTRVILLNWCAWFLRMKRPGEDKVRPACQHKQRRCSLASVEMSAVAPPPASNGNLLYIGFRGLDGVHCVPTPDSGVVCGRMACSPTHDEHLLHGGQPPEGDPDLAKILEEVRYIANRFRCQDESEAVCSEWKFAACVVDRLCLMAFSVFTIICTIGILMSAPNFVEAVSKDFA
# tsA201 [30] = test: Displacement of [3H]methyllycaconitine from chimeric alpha-7nAChR W55A/Y195A mutant /5HT3A receptor in tsA201 cells; type: cell-based; details: Homo sapiens; procedure, shortened: as §1
# [31] = Displacement of [3H]methyllycaconitine from chimeric alpha-7nAChR S150A mutant/5HT3A receptor in tsA201 cells; type: cell-based, Homo sapiens; procedure, shortened: as §1
# [32] = Displacement of [3H]methyllycaconitine from chimeric alpha-7nAChR Y168A mutant/5HT3A receptor in tsA201 cells; type: cell-based, Homo sapiens; procedure, shortened: as §1
# [33] = molecular target: T3, 5-hydroxytryptamine receptor 3A; test: Displacement of [3H]GR65630 from human 5HT3A receptor in HEK293 cells; type: cell-based
structure (smiles),measurement,setting,value
C[N+]12CC[C@@H]3[C@@H]4[C@@H]5[C@@H](OCC=C(C1)[C@@H]5C[C@@H]32)N1c2ccccc2[C@@]23CC[N+]5(C)CC6=CCO[C@H]([C@@H]([C@H]12)[C@H]6C[C@@H]35)N4c1ccccc1.[I-].[I-] (stereo partly drawn),Ki,[1],550 nM
same,pKi,[1],6.26
same,IC50,[2],30000 nM
same,Ki,[3],30000 nM
same,Activity,tsA201 [4],inactive
same,IC50,[5]; read-out: IC50,2500 nM
same,IC50,[5]; read-out: pIC50 (converted),2450 nM
same,Ki,[6],790 nM
same,pKi,[6],6.1
same,Ki,[7],> 100000 nM
same,pKi,[7]; hek293,< 4
same,Ki,[8],300 nM
same,pKi,[8],6.53
same,Ki,[9],850 nM
same,pKi,[9],6.07
same,Ki,[10]; read-out: Ki,210 nM
same,Ki,[10]; read-out: pKi (converted),200 nM
same,Ki,[11],330 nM
same,pKi,[11],6.48
same,Ki,[12],390 nM
same,pKi,[12],6.41
same,Ki,[13]; read-out: Ki,300 nM
same,Ki,[13]; read-out: pKi (converted),316 nM
same,IC50,[14],30000 nM
same,Activity,tsA201 [15],inactive
same,pKi,[16]; hek293,< 4
same,Ki,[16]; read-out: Ki,> 100000 nM
same,Activity,tsA201 [17],inactive
same,Ki,[18],430 nM
same,pKi,[18],6.37
same,IC50,cells; read-out: IC50,> 100000 nM
same,IC50,cells; read-out: pIC50 (converted),> 100000 nM
same,Ki,[19],250 nM
same,pKi,[19],6.6
same,Activity,tsA201 [20],inactive
same,IC50,[21],1500 nM and 1510 nM
same,IC50,[22]; read-out: IC50,1500 nM
same,IC50,[22]; read-out: pIC50 (converted),1480 nM
same,IC50,[23]; read-out: IC50,7100 nM
same,IC50,[23]; read-out: pIC50 (converted),7080 nM
same,IC50,[24]; read-out: IC50,2700 nM
same,IC50,[24]; read-out: pIC50 (converted),2690 nM
same,IC50,[25]; read-out: IC50,1300 nM
same,IC50,[25]; read-out: pIC50 (converted),1320 nM
same,Ki,[26],2900 nM
same,pKi,[26],5.54
same,Ki,[27],660 nM
same,pKi,[27],6.18
same,IC50,[28],> 100000 nM
same,pIC50,[28]; hek293,< 4
same,Ki,[29],330 nM
same,pKi,[29],6.48
same,Activity,tsA201 [30],inactive
same,Ki,[31],500 nM
same,pKi,[31],6.3
same,Ki,[32],310 nM
same,pKi,[32],6.51
same,Ki,[33],11000 nM
